# Results: ChEMBL document CHEMBL1129379, “Heterocyclic ureas: inhibitors of acyl-CoA:cholesterol O-acyltransferase as hypocholesterolemic agents” (J Med Chem, 1996)
# pIC50: −log10 of the molar value.
# What was measured:
# [1] = target: T1, Sterol O-acyltransferase 1 (Rattus norvegicus) (UniProt O70536); assay: Percent change in plasma total cholesterol in an acute cholesterol-fed rat model of hypercholesterolemia, dose at 30 mg/kg; format: functional, organism-based; parameters: dose 30 mg/kg
# T1 sequence (whole entry): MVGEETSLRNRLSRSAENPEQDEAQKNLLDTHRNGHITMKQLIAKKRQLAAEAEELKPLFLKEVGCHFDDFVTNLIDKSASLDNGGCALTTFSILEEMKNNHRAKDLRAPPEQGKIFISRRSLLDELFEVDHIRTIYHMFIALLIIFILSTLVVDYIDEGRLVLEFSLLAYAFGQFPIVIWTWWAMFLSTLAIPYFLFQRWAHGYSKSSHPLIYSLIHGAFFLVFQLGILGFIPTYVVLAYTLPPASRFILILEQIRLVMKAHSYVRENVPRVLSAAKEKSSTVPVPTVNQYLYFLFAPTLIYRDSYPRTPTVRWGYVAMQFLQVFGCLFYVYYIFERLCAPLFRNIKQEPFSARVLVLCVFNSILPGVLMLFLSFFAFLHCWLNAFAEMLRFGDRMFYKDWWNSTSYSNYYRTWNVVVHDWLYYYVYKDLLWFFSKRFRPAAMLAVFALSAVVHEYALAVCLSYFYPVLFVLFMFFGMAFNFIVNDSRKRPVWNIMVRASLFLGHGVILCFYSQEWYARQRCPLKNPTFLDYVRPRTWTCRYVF
# O-acyltransferase = O-acyltransferase (Oryctolagus cuniculus, UniProt G1SFD9); assay: Acyl coenzyme A:cholesterol acyltransferase 1 inhibition in vitro measured in rabbit intestinal microsomes; parameters: species or system Intestine
# [2] = target: T1, Sterol O-acyltransferase 1 (Rattus norvegicus); assay: Percent change in plasma total cholesterol in an acute cholesterol-fed rat model of hypercholesterolemia, dose at 3 mg/kg; format: functional, organism-based; parameters: dose 3 mg/kg
# Rattus norvegicus [3] = assay: Percent change in HDL-C,dose at 30 mg/kg; format: functional
# Method in brief: (§1)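 Chronic rat model of pre-established hypercholesterolemia: 1 week on high-cholesterol diet, then compound dosed orally once daily for 1 week. Plasma total cholesterol, HDL-C and non-HDL-C expressed as percent change versus control; p < 0.05 flagged.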
# Rattus norvegicus [4] = assay: Percent change in plasma TC in the chronic C-fed rat model of pre-established hypercholesterolemia. dose at 30 mg/kg; format: functional; method in brief: as §1
# Rattus norvegicus [5] = assay: Percent change in non-HDL-C, dose at 30 mg/kg; format: functional; method in brief: as §1
# Rattus norvegicus [6] = assay: Percent change in non-HDL-C Dose at 30 mg/kg; format: functional; method in brief: as §1
# Rattus norvegicus [7] = assay: Percent change in HDL-Cdose at 30 mg/kg; format: functional; method in brief: as §1
# Rattus norvegicus [8] = assay: Percent change in HDL-CDose at 30 mg/kg; format: functional; method in brief: as §1
# [9] = target: T1, Sterol O-acyltransferase 1 (Rattus norvegicus); assay: Percent change in plasma TC in the chronic C-fed rat model of pre-established hypercholesterolemia. Dose at 30 mg/kg; format: functional, organism-based; parameters: dose 30 mg/kg; method in brief: as §1
SMILES,Delta TC [1],pIC50 (O-acyltransferase),Delta TC [2],other results
CCCCCCCCCCCCCSc1n[nH]c(NC(=O)Nc2c(C(C)C)cccc2C(C)C)n1,12%,,,
CCCCCCCCCCCCC[S+]([O-])c1n[nH]c(NC(=O)Nc2c(C(C)C)cccc2C(C)C)n1 (stereo not drawn),-6%,5.77,,
CCCCCCCCCCCCn1cnc(NC(=O)Nc2c(C(C)C)cccc2C(C)C)c1,,7.46,,
CCCCCCCCCCCCCS(=O)(=O)c1n[nH]c(NC(=O)Nc2c(C(C)C)cccc2C(C)C)n1,-11%,5.33,,
CCCCCCCCCCN1NN=C(NC(=O)Nc2c(C(C)C)cccc2C(C)C)N1,-62%,7.85,-35%,
CCCCCCCCCCCCn1nnnc1NC(=O)Nc1c(C(C)C)cccc1C(C)C,-57%,6.68,-45%,
CCCCCCCCCCCCN1NN=C(CNC(=O)Nc2c(C(C)C)cccc2C(C)C)N1,-58%,7.92,-31%,
CCCCCCCCCCCc1csc(NC(=O)Nc2c(C(C)C)cccc2C(C)C)n1,-29%,6.82,,
CC(C)c1cccc(C(C)C)c1NC(=O)NC1=NN(Cc2ccccc2)NN1,-27%,6.43,,
CCCCCCCCCCCCCc1cc(NC(=O)Nc2c(C(C)C)cccc2C(C)C)no1,-62%,7.85,-59%,Delta HDL-C (Rattus norvegicus [3]): 33%; Delta TC (Rattus norvegicus [4]): -40%; Non-HDL-C (Rattus norvegicus [5]): -45%
CCCCCCCCCCn1nnnc1NC(=O)Nc1c(C(C)C)cccc1C(C)C,-65%,,-22%,
CCCCCCCCCCCCCc1nnc(NC(=O)Nc2c(C(C)C)cccc2C(C)C)o1,-62%,7.74,-34%,
CC(C)=CCC/C(C)=C/Cn1nnc(NC(=O)Nc2c(C(C)C)cccc2C(C)C)n1,-27%,7.20,,
CC(C)c1cccc(C(C)C)c1NC(=O)Nc1nnn(CCCCCCCCCCCOC2CCCCO2)n1 (stereo not drawn),-53%,7.43,-28%,
CCCCCCCCCCc1cc(NC(=O)Nc2c(C(C)C)cccc2C(C)C)on1,-69%,7.54,-61%,Delta TC (Rattus norvegicus [4]): -13%; Non-HDL-C (Rattus norvegicus [6]): -14%; Delta HDL-C (Rattus norvegicus [7]): -6%
CCCCCCCCCCc1sc(NC(=O)Nc2c(C(C)C)cccc2C(C)C)nc1C,-33%,6.92,,
CCCCCCCCCCCCN1NN=C(CNC(=O)Nc2c(OC)cc(OC)cc2OC)N1,-40%,6.82,,
CCCCCCCCCCCCCCCCN1NN=C(NC(=O)Nc2c(C(C)C)cccc2C(C)C)N1,-67%,7.24,-43%,
CCCCCCCCCCCCCCc1cc(NC(=O)Nc2c(C(C)C)cccc2C(C)C)on1,-64%,7.55,-44%,Non-HDL-C (Rattus norvegicus [6]): -18%; Delta HDL-C (Rattus norvegicus [8]): 16%; Delta TC [9]: -16%
CCCCCCCCCCCCN1NN=C(NC(=O)Nc2c(OC)cc(OC)cc2OC)N1,-75%,7.18,-69%,
CC(C)c1cccc(C(C)C)c1NC(=O)Nc1nn[nH]n1,-19%,,,
